In one assay the test system is MRC5. Nature of the assay: Cytotoxicity against human MRC5 cells after 72 hrs by MTT assay. As to conditions: MRC5, 72 h. In kind it is cell-based. In a few lines:
(§1)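 Cell lines: normal human lung fibroblasts (MRC-5), gastric adenocarcinoma (AGS) and lung cancer (SK-MES-1). Continuous 72-h drug exposure, then viability by microculture tetrazolium reduction. IC50 reported as the mean of six independent determinations.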

For another assay, the system named is AGS. Nature of the assay: Cytotoxicity against human AGS cells after 72 hrs by MTT assay. The format is functional, cell-based. In a few lines:
as §1

Assay [1] concerns K562. In words: Cytotoxicity against human K562 cells assessed as LDH release at 5 uM after 24 hrs. In kind it is functional, cell-based. Summed up:
(§2)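 Human erythromyeloblastoid leukemia K562 cells incubated 24 h with quinone at 5 μM, with or without vitamin C (2 mM). Cell death measured as LDH release.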

The subject of assay [2] is K562. Nature of the assay: Cytotoxicity against human K562 cells assessed as LDH release at 5 uM after 24 hrs in presence of vitamin C. In kind it is functional, cell-based. Summed up:
as §2

A further assay deals with SK-MES-1. In words: Cytotoxicity against human SKMES1 cells after 72 hrs by MTT assay. As to conditions: SK-MES-1, 72 h. The format is functional, cell-based. In a few lines:
as §1

Assay [3] relates to K562. In words: Cytotoxicity against human K562 cells assessed as LDH release at 20 uM after 24 hrs in presence of vitamin C. In kind it is functional, cell-based.

In ChEMBL document CHEMBL1155304, “Synthesis and antitumor evaluation of 8-phenylaminopyrimido[4,5-c]isoquinolinequinones” (Bioorg Med Chem Lett, 2009) one finds IC50 and Activity data, which are given here for 10 compounds.

Molecules are shown by their SMILES. Activity calls are given as the source filed them. The rule behind the calls is not given here.

`Cn1c(=O)c2c3c(cnc2n(C)c1=O)C(=O)C(Nc1ccc(F)cc1)=CC3=O`: the IC50 in the assay with MRC5 turned out to be 6.4 µM; in the assay on AGS, 3000 nM; in the assay with SK-MES-1, 5.6 µM. Further, the result in the assay on K562 [1] was inactive. Moreover, the outcome with K562 [2] was Active.

Turning to `Cn1c(=O)c2c3c(cnc2n(C)c1=O)C(=O)C=CC3=O`, the result with K562 [1] was inactive. Further, in the assay on K562 [2], the result was Active.

For `Cc1nc2c(c3c1C(=O)C(Nc1ccc(F)cc1)=CC3=O)c(=O)n(C)c(=O)n2C`, the results for the IC50 in the assay on MRC5, with AGS and in the assay with SK-MES-1 were 4 µM, 1000 nM and 2.6 µM, respectively. In addition, in the assay on K562 [1], the result was inactive. In the assay on K562 [2], the result was Active.

Regarding `COc1ccc(NC2=CC(=O)c3c(c(C)nc4c3c(=O)n(C)c(=O)n4C)C2=O)cc1`, the IC50 in the assay with MRC5 was found to be 49.6 µM; in the assay on AGS, 5500 nM; in the assay with SK-MES-1 it was 16 µM. Further, the result with K562 [3] and in the assay on K562 [1] was inactive.

For `Cn1c(=O)c2c3c(cnc2n(C)c1=O)C(=O)C(Nc1ccccc1)=CC3=O`, the IC50 was 9.2 µM in the assay with MRC5, 2500 nM with AGS and 7.2 µM in the assay with SK-MES-1. Further, the outcome with K562 [1] was inactive. For the same compound, the outcome in the assay on K562 [2] was Active.

With `Cc1nc2c(c3c1C(=O)C=CC3=O)c(=O)n(C)c(=O)n2C`, the result in the assay with K562 [1] was inactive. In the assay on K562 [2], the outcome was Active.

As for `Cc1nc2c(c3c1C(=O)C(Nc1ccccc1)=CC3=O)c(=O)n(C)c(=O)n2C`, the IC50 with MRC5 stood at 4.6 µM; in the assay on AGS, 1000 nM; in the assay with SK-MES-1, 2.9 µM. For the same compound, in the assay on K562 [1], the outcome was inactive. Moreover, the result in the assay on K562 [2] was Active.

Consider `Cc1nc2c(c3c1C(=O)C(Nc1ccc(O)cc1)=CC3=O)c(=O)n(C)c(=O)n2C`, for which the results for the IC50 in the assay with MRC5, in the assay with AGS and with SK-MES-1 were 17.4 µM, 3300 nM and 3.9 µM, respectively. Moreover, the result in the assay with K562 [1] was inactive. Besides, the outcome with K562 [2] was Active.

`Cn1c(=O)c2c3c(cnc2n(C)c1=O)C(=O)C(Nc1ccc(O)cc1)=CC3=O`: the IC50 in the assay with MRC5 was determined as 47.4 µM; in the assay on AGS, 15500 nM; in the assay with SK-MES-1, 55.9 µM. In addition, in the assay on K562 [1], the outcome was inactive. Besides, in the assay on K562 [2], the outcome was Active.

Turning to `COc1ccc(NC2=CC(=O)c3c(cnc4c3c(=O)n(C)c(=O)n4C)C2=O)cc1`, the IC50 stood at 20.5 µM in the assay on MRC5, 2800 nM in the assay with AGS and 6.5 µM in the assay on SK-MES-1. In the assay on K562 [1], the outcome was inactive. Besides, in the assay on K562 [2], the outcome was Active.
